Screening data as filed in PubChem BioAssay.
Lmaj promast = inhibitors of Leishmania major promastigote growth. AID 1063. 9% of 200,000 active. inhibition, % at 10 µM. Leishmania major promastigotes, resazurin fluorescence viability; in the data active means inhibition above about 50%;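 further: promastigotes grown with compound for 44 hours at 28 °C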
PMI act hi M6P = PMI (human) activation, high substrate; coupled PMI enzyme assay, resazurin fluorescence, 20 min; stronger effect = higher value; 1 = untreated enzyme, 0 = substrate-free blank; activation factor at 20 µM; 0.34% of 190,000 active;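 active means activation factor of 2 or more at 20 µM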
Target sequence (P34949 whole entry, looked up): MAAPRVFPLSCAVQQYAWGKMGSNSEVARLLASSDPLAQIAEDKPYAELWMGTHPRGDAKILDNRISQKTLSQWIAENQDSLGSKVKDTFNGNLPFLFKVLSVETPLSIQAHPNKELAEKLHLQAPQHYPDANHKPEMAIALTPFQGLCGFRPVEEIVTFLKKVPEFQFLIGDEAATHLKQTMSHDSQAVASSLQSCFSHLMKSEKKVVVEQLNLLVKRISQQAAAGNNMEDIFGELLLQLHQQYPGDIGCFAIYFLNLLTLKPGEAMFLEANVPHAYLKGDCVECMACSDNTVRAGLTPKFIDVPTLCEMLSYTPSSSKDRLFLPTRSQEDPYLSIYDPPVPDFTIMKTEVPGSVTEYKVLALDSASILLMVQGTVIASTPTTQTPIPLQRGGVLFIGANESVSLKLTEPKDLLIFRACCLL
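Test system: human PMI in coupled enzyme assay; Input: PMI at 15 ng/mL final; Medium: HEPES buffer, pH 7.4; Schedule: 20 min incubation at room temperature; Technique: resorufin fluorescence at Ex 544/Em 590 nm; Compound: 20 µM single dose; Probe or stimulus: Near-saturating mannose-6-phosphate, 1.0 mM.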
Rad51 HR inh = blocks human Rad51 in homologous recombination. hRad51 DNA strand exchange, fluorescence dequenching. Q06609. inhibition, % at 10 µM. 0.085% of 200,000 active. AID 1385;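 active means inhibition above 40% at the single screening dose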
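Assay system: Human Rad51 nucleoprotein filaments preassembled on unlabelled ssDNA | Reagent: Donor/quencher-labelled 47-bp dsDNA substrate | Doses: One concentration, 10 µM final | Times: 37 °C 15-min filament assembly, 30-min compound preincubation, 15-min exchange | Technique: Fluorescein emission 520 nm, excitation 485 nm | Benchmarks: Plate control and blank wells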
WT yeast gro inh = growth inhibition of WT yeast, mitochondrial fusion screen; mitochondrial fusion phenotypic screen, WT strain; inhibition, % at 10 µM; 2.1% of 190,000 active; AID 1362; in the data active means inhibition above about 58%; tested in S. cerevisiae
m-calpain inh = calpain II (pig) inhibition | purified calpain II, fluorogenic peptide substrate, 30 min | inhibition, % at 16 µM | 0.37% of 220,000 active | AID 1236;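 active means inhibition above about 50%, limit read from the data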
PMI act = phosphomannose isomerase (human) activation | 0.005% of 190,000 active | AID 1214 | activation factor at 20 µM | purified human PMI, coupled resazurin fluorescence, 20 min; stronger effect = higher value; 1 = vehicle control, 0 substrate-free wells;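 active means activation factor of 2 or more at 20 µM, relative to plate controls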
Of the large screens only hits and unclear results are named; the others gave an inactive call. Hits are enriched below; roughly 9.8% of the tested compounds scored in any of these assays.

Cc1ccccc1C(=O)NC(=S)NCCC1=CCCCC1	WT yeast gro inh 71 (no result: Rad51 HR inh)
Cn1c(CN2CCN(CCO)CC2)c(C#N)c2ccccc21	none (no result: Lmaj promast, PMI act hi M6P, WT yeast gro inh, PMI act)
O=C(COc1nc2ccccc2nc1N1CCOCC1)Nc1ccc(S(=O)(=O)N2CCCC2)cc1	Lmaj promast 67
O=c1c2c(nc3cc(-c4ccc(Br)cc4)[nH]n13)CCCC2	Lmaj promast 67 (no result: PMI act hi M6P, Rad51 HR inh, PMI act)
S=C(NCCCN1CCOCC1)N1CCOCC1	none (no result: Lmaj promast, PMI act hi M6P, WT yeast gro inh, PMI act)
CCOC(=O)c1c(C)n(C)c2ccc(OCC(O)CNC(CC)CO)cc12 (stereo not drawn)	none
CCn1c(O)c(/C=N/N=C/c2ccccc2)c2ccc(C3=NNC(=O)CC3)cc21	Lmaj promast 88.7
O=C(CSc1nnc(-c2cccs2)o1)Nc1cccc(S(=O)(=O)N2CCCCC2)c1	Lmaj promast 51
CC1CN(CC(O)COc2ccc(C(C)C)cc2)CC(C)O1 (stereo not drawn)	Lmaj promast 92.4
O=C(COC(=O)c1cc[n+]([O-])cc1)Nc1ccc([N+](=O)[O-])cc1Cl	none
Cn1cnnc1SCC(=O)NN(c1ccccc1)c1ccccc1	none
O=S(=O)(N1CCCCC1)N1CCN(CC(O)COc2ccc3cc(Br)ccc3c2)CC1 (stereo not drawn)	none
Cc1cccc(-n2nc([N+](=O)[O-])c(=NCc3cccnc3)n2O)c1	Lmaj promast 82
Cc1ccccc1NC(=S)N1CCN(Cc2ccc3c(c2)OCO3)CC1	none
O=C(CC1CS(=O)(=O)CC1CC(=O)Oc1ccccc1F)Oc1ccccc1F (stereo not drawn)	none (no result: Rad51 HR inh)
O=C(Nc1ccc(N2CCCCC2)cc1)c1cc([N+](=O)[O-])cc([N+](=O)[O-])c1	Lmaj promast 66
CC(C)n1cc(/C=N\NC(=O)c2cc3c(ccc4ccccc43)o2)c2ccccc21	Lmaj promast 97
O=S(=O)(c1ccc(N2CCN(Cc3ccc4c(c3)OCO4)CC2)nc1)N1CCOCC1	Lmaj promast 93
CC(=O)c1c(C)[nH]c(C(=O)N2CCN(c3cc(Cl)ccc3C)CC2)c1C	none
CCN1CC(C)C(O)(c2ccccc2)CC1C (stereo not drawn)	Lmaj promast 79.3
CC1CCCN(C(=O)C2CCN(CCCc3ccccc3)CC2)C1 (stereo not drawn)	Lmaj promast 81.2
COc1ccc(C(=O)NCC(=O)OCc2ccccc2F)cc1	none
O=C(Cn1c(CO)nc2ccccc21)NC1CCCCCC1	none
O=C(NCc1ccccc1)C1=C[C@@H](c2csc3ccccc23)C[C@@H](OCc2ccc(CO)cc2)O1	Lmaj promast 74
O=C(CCNc1cccc(C(F)(F)F)c1)c1ccco1	Lmaj promast 85
Cc1ccc(N2CCN(CC(O)COC3CCCCC3)CC2)cc1 (stereo not drawn)	Lmaj promast 96.9
Cc1ccc(S(=O)(=O)N(C)c2ccc(C(=O)N3CCc4ccccc4C3)cc2)cc1	none
O=C(Nc1ccc2c(c1)OCO2)c1cc(C2CC2)on1	Lmaj promast 52.0
COc1ccc(NS(=O)(=O)c2cc(NC(=O)c3cccc(OCc4c(C)noc4C)c3)ccc2OC)cc1	Lmaj promast 97.9
COc1ccccc1CN(Cc1cc2c(C)ccc(C)c2[nH]c1=O)Cc1nnnn1Cc1ccco1	Lmaj promast 100
CCOC(=O)c1csc(NC(=O)Nc2cccc(Cl)c2)n1	Lmaj promast 87.5
CC(=O)Oc1ccc(N(C(C)=O)S(=O)(=O)c2cccs2)cc1	WT yeast gro inh 66
COC(=O)c1ccc2c(c1)N(Cc1cc(C)ccc1C)C(=O)c1ccccc1S2=O (stereo not drawn)	none
O=C(COc1ccc(S(=O)(=O)N2CCCC2)cc1)Nc1ccc2c(c1)OCCO2	none
O=C(Nc1ccc2nc(-c3cccnc3)[nH]c2c1)C12CC3CC(CC(C3)C1)C2	Lmaj promast 77
CC(=O)c1cc(C(=O)N2CCCC(CCC(=O)N(C)CCc3ccccn3)C2)cs1 (stereo not drawn)	none (no result: Rad51 HR inh)
CCOC(=O)C1CCN(Cc2cc(=O)n3c(-c4ccccc4)csc3n2)CC1	Lmaj promast 87.5
CC(=O)Nc1ccc(S(=O)(=O)N2CCN(C(C)CCc3ccccc3)CC2)cc1 (stereo not drawn)	Lmaj promast 86
O=C(NC1(C(F)(F)F)OCCO1)c1ccc(F)cc1	none
COc1ccccc1OCC(O)Cn1c(=N)n(CCN2CCCCC2)c2ccccc21 (stereo not drawn)	Lmaj promast 65
CCC/C=N/NC(=O)c1[nH]c2c([N+](=O)[O-])cccc2c1C	none
COC(=O)C(C)NC(=S)N1CCN(c2c(F)cc3c(=O)c(C(=O)O)cn(C4CC4)c3c2OC)CC1C (stereo not drawn)	none (no result: Lmaj promast, PMI act hi M6P, Rad51 HR inh, WT yeast gro inh, PMI act)
C/C(=N\NC(=O)c1cccc(S(=O)(=O)N2CCOCC2)c1)c1cc2ccccc2o1	none (no result: Lmaj promast, PMI act hi M6P, WT yeast gro inh, PMI act)
Cc1cc(C)c(S(=O)(=O)N2CCN(c3ccc([N+](=O)[O-])c(-n4nc(C)cc4C)c3)CC2)c(C)c1	Lmaj promast 59.1
COc1ccc(C2CC(=O)c3cnn(-c4nc(C)cc(C)n4)c3C2)cc1 (stereo not drawn)	Lmaj promast 78
COc1ccc(C2C(Oc3ccccc3)C(=O)N2c2cc(C)ccc2C)cc1OC (stereo not drawn)	none (no result: Rad51 HR inh, WT yeast gro inh)
C=CCc1ccc(OCCOCCOc2cccc3ccc(C)nc23)c(OC)c1	none (no result: Rad51 HR inh)
O=C(c1ccc(Cn2c(=S)[nH]c3ccc(N4CCOCC4)cc3c2=O)cc1)N1CCN(c2ccc(F)cc2)CC1	Lmaj promast 96 (no result: Rad51 HR inh)
O=[N+]([O-])c1cccc(-n2nnnc2CNCc2ccccc2)c1	none (no result: Lmaj promast, PMI act hi M6P, WT yeast gro inh, PMI act)
CCOC(=O)c1[nH]ncc1CN1CCC(Cc2ccccc2)(C(=O)OCC)CC1	none (no result: Lmaj promast, PMI act hi M6P, WT yeast gro inh, PMI act)
CCN(CC)S(=O)(=O)c1ccc(N2CCOCC2)c(NC(=O)c2cnccn2)c1	none
COc1ccc(-c2nc(NC(=O)c3n[nH]c(=O)c4ccccc34)sc2C)cc1	Lmaj promast 63
O=C(c1ccc(Cn2c(=O)[nH]c3ccccc3c2=O)cc1)N1CCN(c2ccc(F)cc2)CC1	Lmaj promast 92
N#C[C@H]1[C@H](c2ccccc2)[C@](C#N)(C(=O)c2ccccc2)[C@@H]2C=Cc3ccccc3N21	WT yeast gro inh 63 (no result: Rad51 HR inh)
COc1ccc(C)cc1N1C(=N)/C(=C2/Nc3ccccc3S2)C(c2ccccc2)C1=O (stereo not drawn)	Lmaj promast 100, WT yeast gro inh 84
CCN1CCN(CCCCSc2ccccc2)CC1	Lmaj promast 78
O=Nc1c(O)n(Cc2cccc(Cl)c2)c2ccccc12	WT yeast gro inh 67
CN(C)C(=O)CSc1nnc(CCCCCNC(=O)OC(C)(C)C)o1	WT yeast gro inh 65
COC(=O)N/N=C/C1=CCC2CC1C2(C)C (stereo not drawn)	Lmaj promast 58
CN(C)c1ccc(NC(=O)CSc2nc3ccccc3c(=O)n2C2CCCCC2)cc1	none
COc1ccc(-n2cnnc2SCC(=O)Nc2cccc(S(=O)(=O)N3CCCCC3)c2)cc1	none
O=C(NC1CCCCC1)c1sc(N2CCOCC2)nc1-c1ccccc1	Lmaj promast 88
CCC(C)NCCOc1cc(C)cc(C)c1C (stereo not drawn)	none
Cc1sc2nc(CSc3ccccc3)nc(N3CCC(C(N)=O)CC3)c2c1C	Lmaj promast 70
